# Laboratory results taken from ChEMBL document CHEMBL4130474, “Spirotriazoline oxindoles: A novel chemical scaffold with in vitro anticancer properties” (Eur J Med Chem, 2017).
# pIC50: −log10 of the molar value. Activity calls are given as the source filed them. The calls are words filed in the database; no cut-off is given here.
# Legend:
# MCF7 = assay: Antiproliferative activity in human MCF7 cells incubated for 72 hrs by MTT assay; type: functional, cell-based; conditions: MCF7, 72 h
# How it was run: (§1)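 Cells grown in RPMI 1640 with 10% FBS, penicillin/streptomycin; seeded at 2 × 10⁵ cells/mL, allowed to adhere 24 h, then exposed 72 h to compounds diluted in medium from DMSO stocks. MTT added after medium change, 3 h, formazan dissolved in DMSO, absorbance at 570 nm. Triplicate wells, at least 3 independent experiments; IC50 by non-linear regression.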
# [1] = Potency index, ratio of IC50 for antiproliferative activity in human p53 (-/-) human HCT116 cells to IC50 for antiproliferative activity in human p53 (+/+) human HCT116; type: functional
# HCT-116 [2] = assay: Induction of cell cycle arrest in p53 (+/+) human HCT116 cells assessed as accumulation at S phase at antiproliferative IC50 level incubated for 48 hrs by propidium iodide staining based flow cytometry (reference value: 22.67%); type: functional
# HCT-116 [3] = assay: Antiproliferative activity in p53 (+/+) human HCT116 cells incubated for 72 hrs by MTS assay; type: functional, cell-based; conditions: HCT-116, 72 h
# How it was run: (§2)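 HCT116 p53(+/+) or p53(−/−) seeded at 1 × 10⁵ cells/mL, adhered 24 h, then treated 72 h with compounds diluted from DMSO stocks. Viability by MTS (CellTiter96 AQueous) with absorbance at 490 nm. Duplicate wells, three independent experiments; IC50 by non-linear regression.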
# CCD-18Co [4] = assay: Cytotoxicity in human CCD-18Co cells assessed as reduction in cell viability at antiproliferative IC50 (for p53 (+/+) human HCT116 cells) incubated for 72 hrs by MTS assay; type: cell-based
# How it was run: (§3)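 CCD-18Co colon fibroblasts grown in DMEM with 10% FBS, penicillin/streptomycin, Glutamax, NEAA. […] Viability by MTS, absorbance at 490 nm. Triplicate wells, at least 2 independent experiments; mean ± SEM.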
# HEK-293T = assay: Antiproliferative activity in human HEK293T cells incubated for 72 hrs by MTT assay; type: cell-based; how it was run: as §1
# HCT-116 [5] = assay: Induction of cell cycle arrest in p53 (+/+) human HCT116 cells assessed as accumulation at G0/G1 phase at antiproliferative IC50 level incubated for 48 hrs by propidium iodide staining based flow cytometry (reference value: 50.48%); type: functional
# HCT-116 [6] = assay: Induction of cell cycle arrest in p53 (+/+) human HCT116 cells assessed as accumulation at S phase at antiproliferative IC50 level incubated for 24 hrs by propidium iodide staining based flow cytometry (reference value: 38.3%); type: functional
# HCT-116 [7] = assay: Reduction in MDM2 protein expression in p53 (+/+) human HCT116 cells at antiproliferative IC50 level incubated for 72 hrs by Western blot; type: functional, cell-based
# How it was run: (§4)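 Lysed in NP-40 buffer, protein measured by Bradford, separated by 8%/14% SDS-PAGE, blotted to nitrocellulose. Probed overnight at 4 °C with anti-p53 (Pab-240) and anti-MDM2 (SMP-14), then HRP secondary with chemiluminescence. Ponceau S loading control, densitometry; two experiments.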
# [8] = Selectivity index, ratio of IC50 for antiproliferative activity in HEK293T cells to IC50 for antiproliferative activity in human p53 (-/-) human HCT116 cells; type: toxicity, cell-based; conditions: HEK293T cells versus p53 (-/-) HCT116 cells, read-out: Ratio IC50
# HCT-116 [9] = assay: Induction of cell cycle arrest in p53 (+/+) human HCT116 cells assessed as accumulation at G0/G1 phase at antiproliferative IC50 level incubated for 24 hrs by propidium iodide staining based flow cytometry (reference value: 31.87%); type: functional
# [10] = Selectivity index, ratio of IC50 for antiproliferative activity in HEK293T cells to IC50 for antiproliferative activity in human p53 (+/+) human HCT116 cells; type: toxicity, cell-based; conditions: HEK293T cells versus p53 (+/+) HCT116 cells, read-out: Ratio IC50
# CCD-18Co [11] = assay: Cytotoxicity in human CCD-18Co cells assessed as reduction in cell viability at antiproliferative IC80 (for p53 (+/+) human HCT116 cells) incubated for 72 hrs by MTS assay; type: cell-based; how it was run: as §3
# HCT-116 [12] = assay: Increase in p53 protein expression in p53 (+/+) human HCT116 cells at antiproliferative IC50 level incubated for 72 hrs by Western blot; type: functional, cell-based; how it was run: as §4
# HCT-116 [13] = assay: Antiproliferative activity in p53 (-/-) human HCT116 cells incubated for 72 hrs by MTS assay; type: functional, cell-based; conditions: HCT-116, 72 h; how it was run: as §2
# HCT-116 [14] = assay: Induction of apoptosis in p53 (+/+) human HCT116 cells assessed as increase in early apoptotic cells level at antiproliferative IC50 level incubated for 72 hrs by Annexin-V and 7-AAD staining based flow cytometry; type: functional
# How it was run: (§5)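 Cells detached with Accutase and stained with Annexin V/7-AAD (Guava Nexin), 20 min at room temperature in the dark. Flow cytometry, ≥5000 events per sample; three independent experiments.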
# [15] = Selectivity index, ratio of IC50 for antiproliferative activity in HEK293T cells to IC50 for antiproliferative activity in human MCF7 cells; type: toxicity, cell-based; conditions: HEK293T cells versus MCF7 cells, read-out: Ratio IC50
# How it was run: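 Ratio of HEK 293T IC50 to MCF-7 IC50 from 72 h MTT assays.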
# HCT-116 [16] = assay: Induction of apoptosis in p53 (+/+) human HCT116 cells at 2 times antiproliferative IC50 level incubated for 72 hrs by Annexin-V and 7-AAD staining based flow cytometry; type: functional, cell-based; how it was run: as §5
# [17] = molecular target: Tumour suppressor p53/oncoprotein Mdm2 (Homo sapiens) (UniProt P04637+Q00987); assay: Inhibition of p53/MDM2 interaction (unknown origin) transfected in p53 (-/-) human HCT116 cells at 10 uM incubated for 4 hrs by Venus-based bimolecular fluorescence complementation assay
# Chain of Tumour suppressor p53/oncoprotein Mdm2 (Homo sapiens) (P04637 whole entry, looked up): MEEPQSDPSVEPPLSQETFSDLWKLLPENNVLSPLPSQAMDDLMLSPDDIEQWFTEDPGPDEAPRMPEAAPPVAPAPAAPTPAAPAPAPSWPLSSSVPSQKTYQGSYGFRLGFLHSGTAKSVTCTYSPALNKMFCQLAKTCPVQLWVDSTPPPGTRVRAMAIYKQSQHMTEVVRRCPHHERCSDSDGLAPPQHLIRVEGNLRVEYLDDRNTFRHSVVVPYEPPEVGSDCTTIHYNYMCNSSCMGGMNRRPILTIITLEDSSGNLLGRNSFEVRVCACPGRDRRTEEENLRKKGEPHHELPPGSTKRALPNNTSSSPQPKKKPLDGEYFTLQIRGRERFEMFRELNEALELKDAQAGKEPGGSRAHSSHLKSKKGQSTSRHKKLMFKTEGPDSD
# Chain of Tumour suppressor p53/oncoprotein Mdm2 (Homo sapiens) (Q00987 whole entry, looked up): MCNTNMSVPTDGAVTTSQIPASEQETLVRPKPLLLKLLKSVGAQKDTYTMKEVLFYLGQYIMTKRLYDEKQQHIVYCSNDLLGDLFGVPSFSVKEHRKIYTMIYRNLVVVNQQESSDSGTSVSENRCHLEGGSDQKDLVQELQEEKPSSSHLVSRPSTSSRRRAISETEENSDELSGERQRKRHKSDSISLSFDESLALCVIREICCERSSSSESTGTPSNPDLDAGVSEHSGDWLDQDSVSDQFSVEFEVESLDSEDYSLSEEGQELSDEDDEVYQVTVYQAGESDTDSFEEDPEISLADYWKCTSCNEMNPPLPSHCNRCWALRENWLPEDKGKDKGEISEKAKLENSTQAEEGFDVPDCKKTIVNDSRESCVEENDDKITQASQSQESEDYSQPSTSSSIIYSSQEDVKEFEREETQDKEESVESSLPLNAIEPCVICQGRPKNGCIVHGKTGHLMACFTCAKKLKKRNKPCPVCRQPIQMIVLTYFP
# How it was run: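 HCT116 p53(−/−) co-transfected with V1-p53/MDM2-V2 BiFC plasmids using Lipofectamine 2000. Medium replaced 4–6 h after transfection, then compound (final 5 and 10 µM), nutlin-3a, or matched DMSO added; transfection period 24 h. Venus fluorescence read by flow cytometry and normalized to DMSO (100%). Three experiments.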
# MDA-MB-231 [18] = assay: Antiproliferative activity in human MDA-MB-231 cells incubated for 72 hrs by MTT assay; type: functional, cell-based; conditions: MDA-MB-231, 72 h; how it was run: as §1
# [19] = Potency index, ratio of IC50 for antiproliferative activity in human p53 (+/+) human HCT116 cells to IC50 for antiproliferative activity in human MDA-MB-231 cells; type: functional
# MDA-MB-231 [20] = assay: Induction of apoptosis in human MDA-MB-231 cells assessed as increase in caspase3/7 activity at antiproliferative IC50 level incubated for 48 hrs by Caspase-Glo 3/7 Assay; type: functional
# [21] = […], ratio of IC50 for antiproliferative activity in HEK293T cells to IC50 for antiproliferative activity in human MDA-MB-231 cells; type: toxicity, cell-based; conditions: HEK293T cells versus MDA-MB-231 cells, read-out: Ratio IC50
# How it was run: (§6)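 Ratio of HEK 293T IC50 to MDA-MB-231 IC50 from 72 h MTT assays.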
# [22] = Selectivity index, ratio of IC50 for antiproliferative activity in HEK293T cells to IC50 for antiproliferative activity in human MDA-MB-231 cells; type: toxicity, cell-based; conditions: HEK293T cells versus MDA-MB-231 cells, read-out: Ratio IC50; how it was run: as §6
# [23] = Potency index, ratio of IC50 for antiproliferative activity in human p53 (-/-) human HCT116 cells to IC50 for antiproliferative activity in human MDA-MB-231 cells; type: functional
# MDA-MB-231 [24] = assay: Induction of cell cycle arrest in human MDA-MB-231 cells at antiproliferative IC50 level by propidium iodide staining based flow cytometry; type: functional
# [25] = Potency index, ratio of IC50 for antiproliferative activity in human MCF7 cells to IC50 for antiproliferative activity in human MDA-MB-231 cells; type: functional
# HCT-116 [26] = assay: Induction of cell cycle arrest in p53 (+/+) human HCT116 cells assessed as accumulation at G2/M phase at antiproliferative IC50 level incubated for 24 hrs by propidium iodide staining based flow cytometry (reference value: 25.85%); type: functional
# HCT-116 [27] = assay: Induction of cell cycle arrest in p53 (+/+) human HCT116 cells assessed as accumulation at G2/M phase at antiproliferative IC50 level incubated for 48 hrs by propidium iodide staining based flow cytometry (reference value: 26.85%); type: functional
pIC50 (MCF7),pIC50 (HCT-116 [3]),pIC50 (HCT-116 [13]),pIC50 (MDA-MB-231 [18]),SMILES,Activity (HCT-116 [2]),Activity (CCD-18Co [4]),pIC50 (HEK-293T),Activity (HCT-116 [5]),Activity (HCT-116 [6]),selectivity ratio [8],Activity (HCT-116 [9]),selectivity ratio [10],Activity (CCD-18Co [11]),fold change (FC) (HCT-116 [14]),selectivity ratio [15],Activity (HCT-116 [16]),selectivity ratio [21],other results
5.02,4.86,4.75,5.12,O=C1Nc2ccc(Br)cc2C12N(c1ccccc1Cl)N=C(c1cccc(Cl)c1)N2c1cccc(Cl)c1 (centres undefined),33.41%,Non-Toxic,4.67,65.49%,42.61%,< 2,34.54%,1.5,40%,2.8,2.3,Dose-dependent effect,–,Ratio IC50 [1]: 1.3; Activity (HCT-116 [7]): Active; Activity (HCT-116 [12]): Active; inhibition [17]: Active
4.64,4.65,4.65,5.17,O=C1Nc2ccc(Br)cc2C12N(c1ccccc1)N=C(c1ccccc1)N2c1ccccc1 (centres undefined),–,–,4.25,–,–,2.5,–,2.5,–,–,2.4 to 2.5,–,≥ 2.5,Ratio IC50 [19]: >=2.4; fold change (FC) (MDA-MB-231 [20]): 2.5; selectivity ratio [22]: ≥ 2.4; Ratio IC50 [23]: >=2.4; Activity (MDA-MB-231 [24]): inactive; Ratio IC50 [25]: >=2.4
5.01,4.79,4.75,5.05,O=C1Nc2ccc(Cl)cc2C12N(c1ccccc1)N=C(c1ccccc1)N2c1cccc(Cl)c1 (centres undefined),31.34%,Non-Toxic,< 4.00,58%,36.42%,2.5 to 5.6,50.11%,2.5 to 5.6,40%,3.1,2.5 to 10.2,Dose-dependent effect,≥ 2.5,Activity (HCT-116 [26]): 13.87%; Activity (HCT-116 [27]): 13.65%
